Measured values collected from several papers.
Protocols differ between the studies behind these lines.

For Cn1cc(C(c2cccc(/C=C/C(=O)O)c2)c2cn(C)c3ccccc23)c2ccccc21, the IC50 was > 20000 nM (LNCaP; cell growth or viability; MTT; 48 h).
For CC(C)(C)OC(=O)NCCOc1cc(NC(=O)c2cnccn2)c2ncccc2c1, the IC50 was < 1000 nM (MIA PaCa-2; cell growth or viability; MTT; 72 h).
c1ccc(CNCc2cc3c(-c4ccccc4)n[nH]c3c(Nc3ccccc3)n2)cc1 has an IC50 of 2600 nM (MIA PaCa-2; cell growth or viability; MTS; 48 h).
For CC/C(=C(\c1ccc(O)cc1)c1ccc(OCCN(C)C)cc1)c1ccccc1, the IC50 was 2160 nM (T47D; cell growth or viability; 5 days).
COc1cc(Nc2nc(C#N)cc3c(-c4ccccc4)n[nH]c23)cc(OC)c1OC gave an IC50 of 3000 nM (MIA PaCa-2; cell growth or viability; MTS; 48 h).
With COc1ccc(C(=O)O[C@@H]2CN3Cc4c(cc5c(c4OC)OCO5)[C@@]24C=C[C@H](OC)C[C@@H]34)cc1 the IC50 was > 10000 nM (MOLT-4; cell growth or viability; WST-1).
The IC50 of COC(=O)CCC1=CC2C=CC=CC1C2C1CCCCC1=O (centres unmarked) is reported as 159 nM (Jurkat; cell growth or viability; flow cytometry).
COc1cc(Nc2nccc(-c3cnn4nc(OC)ccc34)n2)cc(C(F)(F)F)c1 gave an IC50 of 500 nM (COV434; cell growth or viability; ATP luminescence).
For Cc1ccc2c(c1)c(C(c1ccc(/C=C/C(=O)O)s1)c1cn(C(C)C)c3ccc(C)cc13)cn2C(C)C, the IC50 was < 3000 nM (LNCaP; cell growth or viability; MTT; 48 h).
CC(=O)c1ccc(N=Nc2c(C(=O)O)cc(O)c(O)c2O)cc1 gave an IC50 of 12000 nM (PaCa-2; cell growth or viability; MTT).
For O=c1c(O)c(-c2ccc(O)c(O)c2)oc2cc(O)cc(O)c12, the IC50 was 43400 nM (SW780; cell growth or viability; ATP luminescence; 72 h).
With CC(C)C[C@H](NC(=O)[C@H](Cc1ccccc1)NC(=O)c1cnccn1)B(O)O the IC50 was 11 nM (LOU-NH91; cell growth or viability; ATP luminescence).
With COc1c2c(cc3c1OCO3)[C@]13C=C[C@H](OC)C[C@H]1N(C2)C[C@H]3OC(=O)c1cccc(C)c1 the IC50 was > 10000 nM (MOLT-4; cell growth or viability; WST-1).
With O=C(O)c1ccc(C(c2c[nH]c3ccccc23)c2c[nH]c3ccccc23)cc1 the IC50 was 21000 nM (LNCaP; cell growth or viability; MTT; 48 h).
C[C@H](Nc1ncnc2nc[nH]c12)c1cc2cccc(Cl)c2c(=O)n1-c1ccccc1 gave an IC50 of 1.9 nM (CD4+ T; IL-2 release; inhibitor).
The IC50 of O=C(O)/C=C/c1ccc(O)cc1 is reported as > 50000 nM (PaCa-2; cell growth or viability; MTT).
With N#CCCCC1=CC2C=CC=CC1C2C1CCCCC1=O (centres unmarked) the IC50 was 69 nM (Jurkat; cell growth or viability; flow cytometry).
O=c1c(O[C@@H]2O[C@H](CO)[C@H](O)[C@H](O)[C@H]2O)c(-c2ccc(O)c(O)c2)oc2cc(O)cc(O)c12 gave an IC50 of 136000 nM (SW780; cell growth or viability; ATP luminescence; 72 h).
For Oc1ccc(C(c2c[nH]c3ccccc23)c2c[nH]c3ccccc23)cc1, the IC50 was > 100000 nM (LNCaP; cell growth or viability; MTT; 48 h).
With COc1cccc(C(=O)O[C@@H]2CN3Cc4c(cc5c(c4OC)OCO5)[C@@]24C=C[C@H](OC)C[C@@H]34)c1 the IC50 was > 10000 nM (MOLT-4; cell growth or viability; WST-1).
With O=C(O)/C=C/c1ccc(C(c2c[nH]c3ccccc23)c2c[nH]c3ccccc23)s1 the IC50 was 55000 nM (LNCaP; cell growth or viability; MTT; 48 h).
With CC(=O)c1cccc(N=Nc2c(C(=O)O)cc(O)c(O)c2O)c1 the IC50 was 9600 nM (PaCa-2; cell growth or viability; MTT).
OC[C@H]1O[C@@H](Oc2cc3c(O)cc(O)cc3[o+]c2-c2ccc(O)c(O)c2)[C@H](O)[C@@H](O)[C@@H]1O has an IC50 of 169000 nM (SW780; cell growth or viability; ATP luminescence; 72 h).
With C[C@@H](Oc1cc(-c2cnn(C3CCNCC3)c2)cnc1N)c1c(Cl)ccc(F)c1Cl the IC50 was 580 nM (Rh4; cell growth or viability; 72 h).
The IC50 of CCCCC1=CC2C=CC=CC1C2C1CCCCC1=O (centres unmarked) is reported as 37 nM (Jurkat; cell growth or viability; flow cytometry).
For O=c1c(O)c(-c2cc(O)c(O)c(O)c2)oc2cc(O)cc(O)c12, the IC50 was 20900 nM (SW780; cell growth or viability; ATP luminescence; 72 h).
CN1CCN(c2ccc3nc(-c4c(N)c5c(F)cccc5[nH]c4=O)[nH]c3c2)CC1 has an IC50 of 450 nM (SW780; cell growth or viability; MTT; 5 days).
The IC50 of Cc1[nH]c(/C=C2\C(=O)Nc3ccc(S(=O)(=O)N(C)c4cccc(Cl)c4)cc32)c(C)c1C(=O)N1CCN(C)CC1 is reported as 2210 nM (Rh4; cell growth or viability; 72 h).
CC(C)(C)SCCCC1=CC2C=CC=CC1C2C1CCCCC1=O (centres unmarked) gave an IC50 of 57 nM (Jurkat; cell growth or viability; flow cytometry).
The IC50 of CC[C@@]1(O)C(=O)OCc2c1cc1n(c2=O)Cc2cc3ccccc3nc2-1 is reported as 4 nM (RPMI 8402; cell growth or viability; MTT; 96 h).
The IC50 of O=C(O)c1cc(O)c(O)c(O)c1 is reported as 17500 nM (PaCa-2; cell growth or viability; MTT).
For COc1cc(N2CCC(N3CCN(C)CC3)CC2)ccc1Nc1ncc(Cl)c(Nc2ccccc2S(=O)(=O)C(C)C)n1, the IC50 was 90 nM (Rh4; cell growth or viability; 72 h).
